Sampled rows, rich in hits. Any-hit rate of the full collection: about 2.9%.
Wee1 degr inh: blocks degradation of human Wee1 kinase; HeLa Luc-Wee1K328M stability, luciferase luminescence; 100% = proteasome inhibitor MG132 effect; 220,000 tested, 1.2% active; P30291; reporter increase, % at 5 µM;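 active = activation above the mean of all tested compounds plus 3 SD, set per screening run, cut at about 8.8% in these data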;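 note: cells exposed to compound for 20 h before luminescence read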
Target sequence (P30291 whole entry K328M): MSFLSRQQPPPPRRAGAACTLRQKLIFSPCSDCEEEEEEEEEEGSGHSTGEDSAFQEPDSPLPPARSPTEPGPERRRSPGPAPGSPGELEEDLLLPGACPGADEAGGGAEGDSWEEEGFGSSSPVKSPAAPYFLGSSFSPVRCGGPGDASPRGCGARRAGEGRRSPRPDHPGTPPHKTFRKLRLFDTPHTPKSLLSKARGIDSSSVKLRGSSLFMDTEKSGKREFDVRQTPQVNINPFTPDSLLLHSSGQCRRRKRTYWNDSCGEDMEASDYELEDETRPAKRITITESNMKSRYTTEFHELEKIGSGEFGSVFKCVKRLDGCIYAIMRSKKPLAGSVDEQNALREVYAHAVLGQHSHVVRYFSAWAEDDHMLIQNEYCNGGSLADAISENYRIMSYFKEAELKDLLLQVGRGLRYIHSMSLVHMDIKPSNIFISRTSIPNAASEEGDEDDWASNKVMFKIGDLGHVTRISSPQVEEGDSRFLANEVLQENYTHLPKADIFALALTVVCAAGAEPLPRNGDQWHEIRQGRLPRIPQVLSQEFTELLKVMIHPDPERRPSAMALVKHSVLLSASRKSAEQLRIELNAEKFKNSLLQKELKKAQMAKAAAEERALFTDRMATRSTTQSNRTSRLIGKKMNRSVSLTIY
bCat nuc transl: modulators of beta-catenin nuclear translocation | HeLa beta-catenin nuclear translocation, immunofluorescence imaging | nuclear translocation activity, % at 5 µM | 190,000 tested, 0.3% active | AID 1665;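 active = nuclear translocation activity above 50% at 5 µM, with a well cell count of 50 or more; inconclusive = wells under 50 cells across six images, flagged as toxic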;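 note: per-cell ratio of nuclear to cytoplasmic median beta-catenin stain intensity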
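Technique: fluorescence imaging of beta-catenin antibody stain plus DAPI / Material: human HeLa cell line / Incubation: compound treatment 24 h, 37°C, 5% CO2 / Read-out basis: % activation of per-cell nuclear versus cytoplasmic median beta-catenin signal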
Insulin prom up: MIN6 insulin promoter up-regulation | 190,000 tested, 0.3% active | z-score at 5 µM | MIN6 insulin promoter-GFP reporter, high-content imaging; stronger effect = higher value;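 active = z-score above 3 at 5 µM with at least 500 cells counted in the well; inconclusive = wells under 500 cells, flagged as cytotoxic or low count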
Autophagy mod: alters autophagy in cells. MEF GFP-LC3 puncta imaging; test concentration mostly 10 µM. 190,000 tested, 0.98% active. calls only at 10 µM (by protocol);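 active = percentage of spot-positive cells more than 3 SD above its plate mean, without a fluorescence outlier flag or 80% toxicity; inconclusive = no clear call, values can overlap the other calls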
MT stabilize HCS: microtubule stabilizers in HeLa cells | HeLa tubulin immunostaining HCS, 24 h; share of cells brighter than vehicle mean+2SD | % tubulin-high responders, % at 10 µM | 200,000 tested, 0.83% active;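 active = plate Z-score above 3 for both tubulin-high and condensed-nucleus cell shares, with cell loss under 80%, at 10 µM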;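 note: anti alpha tubulin signal scored within the nucleus-defined area of each cell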
A number is an active result; 0 = inactive; ? = inconclusive; - = not tested or not shown; + = active, no number.

SMILES	Wee1 degr inh	bCat nuc transl	Insulin prom up	Autophagy mod	MT stabilize HCS
CCSC1=NCCN1C(=O)C(C)(C)Oc1ccc(Cl)cc1	0	0	0	0	0
CCOC(=O)c1ccc(N2C(=O)c3n[nH]c(C)c3C2c2ccc(OC)c(OC)c2)cc1 (stereo not given)	0	0	0	0	38
CC(=O)Nc1nc(-c2ccc(Cl)cc2)ns1	0	0	0	+	0
CCc1ccc(NC(=O)c2cc(C)on2)cc1	0	0	0	0	0
CCOc1ccc(/C(C)=N/NC(=O)C(OC)c2ccccc2)cc1 (stereo not given)	0	0	0	0	10.1
O=C(Nc1ccc(Cl)cc1)/C(=C/c1cccc(O)c1)c1nc2ccccc2s1	0	0	0	+	0
c1ccc(Nc2nc(-c3cccs3)cs2)nc1	9.8	0	-	0	0
C/C(=N\NC(=O)C(c1ccccc1)c1ccccc1)c1ccccn1	0	-	0	+	0
CC(=O)NS(=O)(=O)c1ccc(NC(=O)COc2ccc(C(=O)c3ccccc3)cc2)cc1	10.4	0	0	0	0
Cc1ccc(C(=O)CN(Cc2ccccc2)C2=NCCS2)cc1	10	0	0	0	0
CC(=O)/C(=N\Nc1ccc(C)cc1)Sc1nncn1C	0	0	0	+	0
CCOC(=O)C1=C(N)Oc2cc(O)ccc2C1c1cccc([N+](=O)[O-])c1 (stereo not given)	0	0	0	0	14.9
c1ccc(N/N=C(\Cc2nc3ccccc3[nH]2)c2ccccc2)cc1	0	-	0	0	0
CCCC(=O)N1CCN(S(=O)(=O)c2cc(Cl)ccc2OC)CC1	0	0	0	0	0
O=C(CSc1nnc(-c2ccc(F)cc2)c2ccccc12)Nc1ccccc1	10.1	0	0	0	0
Fc1ccc(-n2cc(-c3ccccc3)c3c(N4CCOCC4)ncnc32)cc1	0	0	0	0	0
COC(=O)c1ccc(OC(C)C(=O)c2ccc(C)cc2)cc1 (stereo not given)	0	-	0	0	0
CCOc1ccc(NC(=O)CCC(=O)NNC(=O)COc2ccccc2C)cc1	0	0	0	+	0
CCCc1cc(=O)[nH]c(SCC(=O)NCCC2=CCCCC2)n1	0	0	0	0	0
Cc1cc(C)c(C(=O)CN2C(=O)NC3(CCCCCC3)C2=O)cc1C	0	0	0	+	0
Cc1c(C(=O)N2CCOCC2)[nH]c2c1C(=O)CC(c1ccccc1Cl)C2 (stereo not given)	0	-	0	0	41
COc1ccc(C(=O)Nc2ccccc2C(=O)NC(Cc2c[nH]c3ccccc23)C(=O)O)cc1 (stereo not given)	0	0	0	0	0
CSc1ccc(/C=c2\s/c(=C\C(=O)C(C)(C)C)n(CC(=O)NCCC3=CCCCC3)c2=O)cc1	0	0	0	+	0
CCOC(=O)c1cnc(-c2ccccc2)nc1C(F)(F)F	0	0	0	0	0
CCNC(=S)N1CCN(S(=O)(=O)c2ccc(C)c(C)c2)CC1	0	0	0	0	0
SMILES	Wee1 degr inh	bCat nuc transl	Insulin prom up	Autophagy mod	MT stabilize HCS
Cc1ccc2nc(COc3ccc(Cl)cc3)cc(=O)n2c1	0	0	0	0	0
O=S(=O)(c1ccc(Cl)s1)N1CCCc2cccc(O)c21	9.2	0	0	0	0
CC(C)NC(=S)N/N=C/c1c[nH]c2ccccc12	15	0	0	0	0
c1ccc(-c2csc3ncnc(NCCCN4CCOCC4)c23)cc1	0	0	?	0	0
O=C(CNS(=O)(=O)c1ccccc1)NCC(=O)OCc1ccc(C(=O)c2ccccc2)cc1	0	0	0	0	0
O=C(NCc1cccnc1)/C(=C\c1ccc(-c2ccc(Br)cc2)o1)S(=O)(=O)c1ccccc1	0	0	0	0	46.7
COCCNC(=O)CS(=O)Cc1nc(-c2ccc(OC)cc2)oc1C (stereo not given)	0	-	0	+	0
COc1ccc(CC(=O)NCc2cccs2)cc1	0	53.9	0	0	42.8
CSc1ccc(/C=N/NC(=O)c2ccc(C)c(C)c2)cc1	0	0	0	0	23.9
Cc1cc(C)c(CSc2ncnc3nc[nH]c23)c(C)c1	0	56	0	0	0
Cc1nnc(NC(=O)CSc2nnnn2Cc2ccccc2)s1	0	-	0	0	0
CCC(=O)NC(=S)Nc1cccc(NC(=O)c2ccccc2)c1	0	0	0	+	0
N#Cc1c(NCCN)nc(NCc2ccccc2)c2c1CCN(Cc1ccccc1)C2	0	0	0	+	0
COc1cc(/C=N\Nc2ccc([N+](=O)[O-])cc2)ccc1OCC(=O)Nc1ccc(C)c(C)c1	0	-	-	+	0
O=C(c1ccc(Cl)c(S(=O)(=O)NCc2ccco2)c1)N1CCN(c2ccccc2F)CC1	0	-	-	0	41.2
CCCCC(CC)CNC(=O)C(Cc1ccccc1)NS(=O)(=O)c1ccc2c(c1)CCC(=O)N2 (stereo not given)	0	0	-	0	0
Cc1onc(-c2c(Cl)cccc2Cl)c1C(=O)Nc1ccc(N2CCOCC2)cc1	0	0	0	-	-
O=C(NCc1ccccc1)C(=O)Nc1nccs1	0	0	0	0	0
O/N=C/c1cccnc1Sc1ccccc1	0	0	0	0	0
COc1ccc(-c2cn3cccnc3n2)cc1Br	0	0	0	0	0
CCOC(=O)c1c(NC(=O)CN2C(=O)NC(C)(c3ccccc3)C2=O)sc(C)c1C (stereo not given)	0	62	0	+	13
Cc1ccccc1-n1c(SCC(=O)NCc2cccs2)nc2ccccc2c1=O	0	0	0	0	0
O=C(O)c1cccc(-n2cccc2/C=C2/NC(=O)N(c3cccc(Cl)c3)C2=O)c1	0	0	0	-	-
COc1cc(C(=O)OCC(C)=O)ccc1OCc1c(C)noc1C	0	0	0	0	31.1
COc1ccc2cc(-c3[nH]ncc3CN3CCCC3c3nonc3C)ccc2c1 (stereo not given)	0	0	0	0	11
SMILES	Wee1 degr inh	bCat nuc transl	Insulin prom up	Autophagy mod	MT stabilize HCS
COc1ccc(C)cc1NC(=O)c1cc2c(CO)cnc(C)c2oc1=N	9.2	0	0	0	0
O=c1c(Br)c(Br)cnn1-c1ccccc1	0	0	?	0	0
N#CC(C(=O)NC1CCCCC1)c1nc2ccccc2nc1N1CCN(c2ccc(F)cc2)CC1 (stereo not given)	0	0	0	+	0
O=C1CNC(=O)N1Cc1ccc(Br)cc1	0	0	0	0	0
Nc1ccc(NC(=O)NC2CCCCC2)cc1[N+](=O)[O-]	0	0	0	0	0
Cc1cc(NC(=O)CSc2ncccc2C(=O)O)no1	0	0	0	0	0
CCOC(=O)c1ccc(NC(=O)/C=C/c2cccs2)cc1	11	0	0	+	0
O=C(Nc1ccc(Cl)cn1)c1ccccc1[N+](=O)[O-]	0	0	0	0	23.3
Cc1ccc(NC(=S)C2=C(O)c3ccccc3N(C)S2(=O)=O)cc1	0	0	0	0	0
CCOC(=O)c1[nH]c2c(c1C)C(=O)CC(c1ccc(OC)c(OC)c1)C2 (stereo not given)	0	0	0	0	0
Cc1ccc(-c2cc(C(=O)N/N=C/c3c(C)nn(-c4ccccc4)c3C)[nH]n2)cc1	0	102	0	0	0
